Measurements as given in ChEMBL document CHEMBL2424623, “Enantioselective binding of chiral 1,14-dimethyl[5]helicene-spermine ligands with B- and Z-DNA” (Bioorg Med Chem, 2013).
“And” between values parts separate entries of the source, which are not always exact repeats. Identical values can stand only once. The source made the active and inactive calls. The calls are words filed in the database; no cut-off is given here.

Experiments:
[1] = Binding affinity to d(CGCm8GCG)2 DNA (unknown origin) assessed as association constant at 4.1 compound to DNA molar ratio by ITC analysis
How it was run: (§1)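 Isothermal titration calorimetry at 25.0 °C. Ligand at 1 mM, dissolved in the final ODN dialysate, was titrated into 10.0 µM duplex d(CGCGCG)2 or d(CGCm8GCG)2 in 5 mM Na cacodylate, 100 mM NaCl, pH 7.0. The first 2 µL injection was followed by 10 µL injections, and the first injection was discarded. Samples were degassed. Stoichiometry is ligand per duplex.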

[2] = Dissociation rate to 5'-biotin-conjugated d(TTTTCGCm8GCG-TTTT-CGCm8GCG) DNA (unknown origin) measured for 150 seconds by SPR analysis
[3] = Binding affinity to d(CGCm8GCG)2 DNA (unknown origin) assessed as change in UV-melting temperature at 5 uM
How it was run: (§2)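 UV melting used 5 µM B- or Z-DNA in 5 mM Na cacodylate, 100 mM NaCl, pH 7.0, with or without 5 µM ligand. Temperature was ramped at 1 °C/min between 10 and 60 °C.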

[4] = Binding affinity to d(CGCGCG)2 DNA (unknown origin) assessed as change in UV-melting temperature at 5 uM; how it was run: as §2
[5] = Binding affinity to d(CGCGCG)2 DNA (unknown origin) assessed as association constant at 3.5 compound to DNA molar ratio by ITC analysis; how it was run: as §1
[6] = Dissociation rate to 5'-biotin-conjugated d(TTTTCGCGCG-TTTT-CGCGCG) DNA (unknown origin) measured for 150 seconds by SPR analysis
[7] = Binding affinity to d(CGCGCG)2 DNA (unknown origin) assessed as association constant at 2:1 DNA to compound ratio by ITC analysis; how it was run: as §1
[8] = Selectivity ratio of Ka for d(CGCm8GCG)2 DNA (unknown origin) to Ka for d(CGCGCG)2 DNA (unknown origin); how it was run: as §1
[9] = Binding affinity to d(CGCGCG)2 DNA (unknown origin) assessed as association constant at 4.0 compound to DNA molar ratio by ITC analysis; how it was run: as §1
[10] = Selectivity ratio of Ka for 5'-biotin-conjugated d(TTTTCGCm8GCG-TTTT-CGCm8GCG) DNA (unknown origin) to Ka for 5'-biotin-conjugated d(TTTTCGCGCG-TTTT-CGCGCG) DNA (unknown origin)
[11] = Selectivity ratio of Ka for 5'-biotin-conjugated d(TTTTCGCGCG-TTTT-CGCGCG) DNA (unknown origin) to Ka for 5'-biotin-conjugated d(TTTTCGCm8GCG-TTTT-CGCm8GCG) DNA (unknown origin)
[12] = Binding affinity to d(CGCm8GCG)2 DNA (unknown origin) assessed as association constant at 1.8 compound to DNA molar ratio by ITC analysis; how it was run: as §1
[13] = Selectivity ratio of Ka for d(CGCGCG)2 DNA (unknown origin) to Ka for d(CGCm8GCG)2 DNA (unknown origin); how it was run: as §1
[14] = Induction of d(CGCGCG)2 DNA (unknown origin) to d(CGCm8GCG)2 DNA transition up to 160 uM by CD spectra analysis in presence of low concentration of NaCl
How it was run: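 CD at 20 °C in a 2 mm cell. 20 µM d(CGCGCG)2 in 5 mM Na cacodylate, 100 mM NaCl, pH 7.0, was titrated with ligand stock from 0 to 160 µM. Spectra were blank-corrected and averaged over four scans.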

[15] = Binding affinity to d(CGCm8GCG)2 DNA (unknown origin) assessed as association constant at 1.7 compound to DNA molar ratio by ITC analysis; how it was run: as §1
[16] = Binding affinity to d(CGCGCG)2 DNA (unknown origin) assessed as association constant at 2.0 compound to DNA molar ratio by ITC analysis; how it was run: as §1

Ka [1] [×10⁷ /M] | koff [2] | ΔTm [3] | ΔTm [4] [°C] | Ka [5] [×10⁷ /M] | koff [6] | Ka [7] [×10⁸ /M] | Selectivity ratio [8] | Ka [9] [×10⁷ /M] | Selectivity ratio [10] | Selectivity ratio [11] | Ka [12] [×10⁷ /M] | Selectivity ratio [13] | Activity [14] | Ka [15] [×10⁷ /M] | Ka [16] [×10⁷ /M] | Structure (SMILES)
0.31 | 6.66 ×10⁻³ /s | 18 °C | 16 | 0.62 | 7.49 ×10⁻³ /s |  |  |  |  |  |  |  |  |  |  | NCCCNCCCCNCCCN1C(=O)C(c2ccc3ccccc3c2)=C(c2ccc3ccccc3c2)C1=O
 | 5.48 ×10⁻³ /s and 6.68 ×10⁻³ /s | 7.5 °C and 3.3 °C |  |  | 3.7 ×10⁻³ /s and 8.59 ×10⁻³ /s | 3.7 | 2 | 0.083 | 2 | 7 | 0.17 | 50 | Active | 0.67 | 36.7 | Cc1cccc2ccc3c4c(c5ccc6cccc(C)c6c5c3c12)C(=O)N(CCCNCCCCNCCCN)C4=O
